Assay outcomes (PubChem BioAssay)
Most compounds without a hit are left out; they make up all but 5.1% or so of the library.
STAT3 blocker = reduces IL-6 driven STAT3 reporter signal. U3A cells, IL-6 STAT3-luciferase reporter, luminescence; host cell line lacks STAT1. inhibition, % at 5.5 µM. 190,000 tested, 0.89% active. AID 862;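 active means inhibition above the mean inhibition across all screened compounds plus 3 SD, cut at about 44% in these data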;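 further: 0% = DMSO only wells and 100% = 100 µM nifuroxazide control wells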
NF-kB expr up = NF-kB expression increase, human neuronal cells | NF-kB reporter expression; hits give high values | fold change at 12.5 µM | 190,000 tested, 1.6% active; in the data active means fold change above about 3.3
APP 5'UTR act = APP 5'UTR luciferase reporter activation; SH-SY5Y APP 5'UTR luciferase reporter, luminescence; zero percent = DMSO vehicle wells; activation, % at 2 µM; 190,000 tested, 1% active; AID 1276;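 active means activation above a set limit, based on mean plus 3 SD of controls, cut at about 140% in these data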
STAT1 act-1 = STAT1 signaling activation; NIH 3T3 STAT1-luciferase reporter, IFN-gamma, luminescence; 100% = IFN-gamma alone, no compound; activation (% of control), % at 5.5 µM; 200,000 tested, 2.6% active; AID 932;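 active means activation above the screen-wide mean activation plus 3 SD, cut at about 130% in these data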;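 further: raw ratio to IFN-gamma control signal so 100% means no change and 0% no light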
STAT1 inh = reduces IFN-gamma driven STAT1 reporter signal. NIH 3T3 STAT1-luciferase reporter, luminescence. AID 920. 200,000 tested, 0.35% active. inhibition, % at 5.5 µM;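 active means inhibition above a set limit, the mean inhibition across all tested compounds plus 3 SD, cut at about 34% in these data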;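 further: 0% = IFN-gamma with DMSO and 100% = IFN-gamma with 300 µM nifuroxazide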
STAT3 act-1 = increases IL-6 driven STAT3 reporter signal; AID 871; activation (% of control), % at 5.6 µM; 190,000 tested, 0.91% active; U3A cells, IL-6 STAT3-luciferase reporter, luminescence; 100% = signal with IL-6 EC80 alone;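 active means activation above the screen-wide mean of compound activation plus 3 SD, cut at about 130% in these data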;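 further: 0% = background luminescence of wells with medium and substrate only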
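Test system: human U3A cells carrying STAT3-luciferase construct; control set: IL-6-only wells as 100% reference; timing: compound pre-incubation 1 h before IL-6, then 6 h stimulation at 37 °C; also added: IL-6 stimulus at 33 ng/mL final; evaluation: % activation versus median of IL-6-stimulated wells; detection: reporter luminescence signal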
STAT3 act-2 = confirmation of STAT3 signaling activators. potentiation (% of control), % at 5.7 µM. U3A STAT3-luciferase reporter, IL-6 potentiation, luminescence; U3A cells lack STAT1; 100 means same as IL-6 alone. shares compounds with STAT3 act-1. 1,200 tested, 64% active. AID 1267;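 active means percent activation of the STAT3 luciferase reporter above a set limit taken from the earlier primary screen, cut at about 130% in these data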;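 further: 0% = background signal of medium plus substrate and 100% = median of IL-6 with DMSO wells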
NFkB act 2 = activates NF-kappaB, counter-screen to STAT3 activators; human cells, NF-kappaB reporter activation; 1,200 tested, 11% active; activation (% of control), % at 5.7 µM; AID 1309; shares compounds with STAT3 act-1; in the data active means activation above about 120%;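 further: reporter induced by TNF-alpha stimulation; 100% = median of stimulated DMSO wells and 0% = no signal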
STAT1 act-2 = activates STAT1, counter-screen to STAT3 activators; 1,200 tested, 13% active; shares compounds with STAT3 act-1; activation (% of control), % at 5.7 µM; NIH 3T3 STAT1-luciferase reporter, IFN-gamma, luminescence; AID 1318;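 active means activation above the solvent-only control well mean plus 3 SD, set per screening run, cut at about 120% in these data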;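 further: 100% = IFN-gamma with DMSO median signal so 100% means no change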
* hit, by the source's call; . = no result given.

SMILES | STAT3 blocker | NF-kB expr up | APP 5'UTR act | STAT1 act-1 | STAT1 inh | STAT3 act-1 | STAT3 act-2 | NFkB act 2 | STAT1 act-2
CC(C)(C)c1ccccc1NC(=O)c1c(O)c2cccc3c2n(c1=O)CC3 | -48 | 0.87 | 18 | 95 | 3 | 149* | 144* | 105 | 99
CCOC(=O)N1CCC(NC(=O)C2CCCN(C(=O)c3cc4sccc4n3C)C2)CC1 (stereo not drawn) | 13 | 0.92 | -5 | 96 | 5 | 93 | . | . | .
O=C(N/N=C/c1ccc(O)cc1)c1[nH]c2ccc(Br)cc2c1-c1ccccc1 | -45 | 2.9 | -94 | 108 | -8 | 143* | 112 | 165* | 117
CCOC(=O)c1c(C)[nH]c(C(=O)OCC(=O)Nc2cc(C)c(Cl)cc2OC)c1C | -54 | 0.98 | . | 100 | 0 | 142* | 127 | 102 | 105
CC(C)C(=O)Nc1cccc(-c2cn3ccccc3n2)c1 | -3 | 2 | -13 | 112 | -14 | 102 | . | . | .
O=c1oc2ccc3ccccc3c2cc1-c1nc2ccccc2o1 | -71 | . | -1 | 102 | -2 | 163* | 133* | 99 | 95
COc1ccccc1-c1nnc(SCC(=O)NC2CCCCC2)o1 | -70 | 0.97 | 17 | 100 | 0 | 163* | 146* | 97 | 97
Cc1cccc(C)c1NC(=O)CN(C)CC(=O)Nc1cc(Cl)ccc1C#N | -39 | 0.92 | -1 | 90 | 11 | 138* | 125 | 103 | 95
O=C(COCc1ccccc1)N[C@@H](Cc1ccc(O)cc1)C(=O)O | . | 1.2 | -2 | 112 | -11 | . | . | . | .
O=C(N/N=C/c1cccc(O)c1)c1ccc(COc2cccc3cccnc23)cc1 | -7 | 1.2 | 13 | 107 | -10 | 107 | . | . | .
O=C(NNc1ccc(C(F)(F)F)cc1[N+](=O)[O-])c1ccc(NS(=O)(=O)c2ccc(F)cc2)cc1 | -5 | 1.1 | 7 | 96 | 4 | 102 | . | . | .
CCSc1nnc2n(-c3ccc(OC)cc3)c(=O)c3c4c(sc3n12)CCCC4 | 20 | 1.1 | -13 | 93 | 8 | 86 | . | . | .
Cc1nc2ccccc2n1CC(O)COc1ccc(Br)cc1 (stereo not drawn) | 22 | 0.76 | -7 | 77 | 23 | 84 | . | . | .
CC(C)(C)C(=O)N1CCn2c1nc1ccccc12 | 3 | 1.4 | -4 | 101 | -1 | 99 | . | . | .
O=C(CNc1ccc2ccccc2c1)N/N=C/c1cc2ccccc2nc1Cl | -43 | 0.63 | 0 | 99 | 1 | 144* | 138* | 98 | 95
C#CCn1c(=NC(=O)c2ccc(S(=O)(=O)N3CCc4ccccc4C3)cc2)sc2cc(S(N)(=O)=O)ccc21 | -57 | 1.1 | 5 | 100 | -1 | 144* | 138* | 113 | 102
COc1ccc(C2=Nn3c(nnc3-c3ccccc3OC)SC2)cc1OC | -54 | 1.4 | -96 | 95 | 6 | 150* | 127 | 128* | 94
Cc1ccc(C(=O)N2CCN3C(=O)c4ccccc4C23c2ccccc2)cc1 (stereo not drawn) | -60 | 1.2 | 1 | 94 | 5 | 159* | 111 | 102 | 101
CCN(CC)c1ccc(/C=N/NC(=O)c2c(Cl)c(C)nn2C)cc1 | -1 | 1 | -2 | 107 | -8 | 104 | . | . | .
CC1CCC(NC(=O)C2(C)CCC(=O)N2Cc2cccnc2)CC1 (stereo not drawn) | 2 | 0.87 | 2 | 98 | 2 | 103 | . | . | .
COCCNC(=O)C(=O)NNC(=O)c1ccccc1OC | -46 | 1.2 | 8 | 99 | -1 | 142* | 137* | 109 | 103
Cc1cccc(C2c3[nH]c4ccccc4c3CCN2C(=O)c2ccc(=O)[nH]c2)n1 (stereo not drawn) | -41 | 0.79 | -12 | 104 | -7 | 143* | 120 | 101 | 99
CC(=O)Nc1c(O)c2ccccc2[nH]c1=O | -3 | 1.2 | 4 | 85 | 14 | 106 | . | . | .
Cn1nc(-c2ccccc2)c2nc3ccccc3nc21 | -51 | 1 | -4 | 88 | 14 | 150* | 140* | 105 | 93
COc1ccc(-c2noc(Cc3ccccc3OC)n2)cc1 | 9 | 1.4 | 20 | 122 | -25 | 95 | . | . | .
SMILES | STAT3 blocker | NF-kB expr up | APP 5'UTR act | STAT1 act-1 | STAT1 inh | STAT3 act-1 | STAT3 act-2 | NFkB act 2 | STAT1 act-2
Cc1nc2cc(-c3cccc(F)c3)nn2c(N2CCN(C(=O)c3ccco3)CC2)c1C | -49 | 2 | 15 | 97 | 3 | 137* | 120 | 114 | 91
COC(=O)c1c(C)[nH]c(C(=O)CN2CCOCC2)c1C | -40 | 1.1 | 0 | 91 | 10 | 139* | 138* | 108 | 99
CCOc1ccc(N2C(=O)C3Sc4[nH]c(=O)sc4C(/C=C/c4ccccc4)C3C2=O)cc1 (stereo not drawn) | -51 | 1.1 | 15 | 108 | -9 | 141* | 128 | 112 | 115
Cc1occc1-c1nnc(SCC(=O)c2c[nH]c3ccccc23)n1C | -51 | 0.97 | 2 | 92 | 9 | 145* | 123 | 103 | 93
Clc1ccc(/C=N/Nc2nnc(Cl)c3ccccc23)cc1 | -51 | 2 | 6 | 117 | -20 | 146* | 160* | 127* | 164*
O=C(O)c1cc2c(ccc3ccccc32)o1 | 3 | 1.3 | 11 | 107 | -7 | 106 | . | . | .
O=C1NC2=C(CCc3ccccc32)C(c2ccccc2)N1 (stereo not drawn) | -50 | 1.2 | 15 | 99 | 1 | 148* | 101 | 100 | 98
O=c1[nH]nc(CNc2ccc(OC(F)(F)F)cc2)c2ccccc12 | 19 | 0.95 | 29 | 99 | -1 | 89 | . | . | .
Cc1cccc(C(=O)OC(C)CN2CCOCC2)c1 (stereo not drawn) | 4 | 1.5 | -14 | 112 | -12 | 104 | . | . | .
C=C(C)CSc1nc2c(cc1C#N)CCC2 | 2 | 0.87 | 11 | 113 | -14 | 105 | . | . | .
COc1ccc(Cl)cc1NC(=O)Nc1ccc(Br)cn1 | -72 | 1 | -8 | 92 | 7 | 160* | 144* | 101 | 90
CCCC(c1nnnn1Cc1cccs1)N1CCN(C2CCCC2)CC1 (stereo not drawn) | 2 | 0.81 | 11 | 99 | 2 | 104 | . | . | .
Cc1ccc(-n2c(Cc3cccn3C)nnc2SCC(=O)N2CCc3ccccc32)cc1 | 12 | 0.73 | -8 | 98 | 3 | 93 | . | . | .
O=C(OCc1nc2ccccc2s1)C1CCN(S(=O)(=O)c2cccs2)CC1 | -46 | 0.95 | 29 | 125 | -27 | 144* | 140* | 123* | 131*
COc1ccccc1C(=O)Nc1cc(Cl)ccc1O | -52 | 1.4 | -10 | 93 | 8 | 151* | 162* | 109 | 114
O=C(c1ccc(Cl)cc1)N(Cc1ccc(Br)cc1)N1C(=O)CCC1=O | 13 | 0.75 | 15 | 97 | 2 | 98 | . | . | .
COC(=O)c1sccc1NC(=O)c1cc(C)on1 | -56 | 1 | 10 | 103 | -3 | 151* | 135* | 104 | 103
